Test results published in ChEMBL document CHEMBL1122756, “Synthesis of (E)-5-(3,3,3-trifluoro-1-propenyl)-2'-deoxyuridine and related analogues: potent and unusually selective antiviral activity of (E)-5-(3,3,3-trifluoro-1-propenyl)-2'-deoxyuridine against herpes simplex virus type 1” (1984).
Values after ≈ are worked out from the molar mass of the structure shown.

Legend:
Human alphaherpesvirus 1 [1] = experiment: Compound was evaluated for antiviral activity against HSV-1(TK-, strain B2006); assay type: functional
How it was run: (§1)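 Herpes stocks grown in primary rabbit kidney (PRK) cells. Confluent PRK cultures were inoculated at 0.03 pfu/cell, and the compound's effect on virus multiplication was measured. The readout is ID99, the concentration that cuts viral yield by 99%.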

Human alphaherpesvirus 1 [2] = experiment: Compound was evaluated for antiviral activity against HSV-1(strain KOS); assay type: functional; how it was run: as §1
Human alphaherpesvirus 2 = experiment: Compound was evaluated for antiviral activity against HSV-2(strain G); assay type: functional; how it was run: as §1
Oryctolagus cuniculus [3] = species on record: Oryctolagus cuniculus; experiment: Concentration of compound required to inhibit [methyl-3H]dThd incorporation into host cell DNA by 50% in primary rabbit kidney cell cultures; assay type: functional; conditions: read-out: ID50 (the source's name)
How it was run: (§2)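 Uptake of radiolabel into DNA was measured in PRK cultures. Input per 10^5 cells was 6 pmol (0.25 µCi) of [1',2'-3H]dUrd for the dUrd line, or 10 pmol (0.38 µCi) of [methyl-3H]dThd for the dThd line. The value is the concentration giving 50% inhibition of incorporation.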

Oryctolagus cuniculus [4] = species on record: Oryctolagus cuniculus; experiment: Concentration of compound required to inhibit [1',2'-3H]dUrd incorporation into host cell DNA by 50% in primary rabbit kidney cell cultures; assay type: functional; conditions: read-out: ID50 (the source's name); how it was run: as §2
Vaccinia virus [5] = experiment: Compound was evaluated for antiviral activity against vaccinia; assay type: functional, Orthopoxvirus vaccinia
Vaccinia virus [6] = experiment: Compound was evaluated for its antiviral activity against vaccinia; assay type: functional, Orthopoxvirus vaccinia

Row | SMILES | ID99 (Human alphaherpesvirus 1 [1]) [µg/mL] | ID99 (Human alphaherpesvirus 1 [2]) [µg/mL] | ID99 (Human alphaherpesvirus 2) [µg/mL] | IC50 (Oryctolagus cuniculus [3]) [µg/mL] | IC50 (Oryctolagus cuniculus [4]) [µg/mL] | ID99 (Vaccinia virus [5]) [µg/mL] | ID99 (Vaccinia virus [6]) [µg/mL]
1 | O=c1[nH]c(=O)n([C@H]2C[C@H](O)[C@@H](CO)O2)cc1/C=C/C(F)(F)F | >100 | 0.03 | 100 | 300 (≈ 931 µM) | 150 (≈ 465 µM) | >100 | 
2 | C/C=C/c1cn([C@H]2C[C@H](O)[C@@H](CO)O2)c(=O)[nH]c1=O | >100 | 0.15 | 18 | 25 (≈ 93.2 µM) | 40 (≈ 149 µM) | >100 | 
3 | O=c1[nH]c(=O)n([C@H]2C[C@H](O)[C@@H](CO)O2)cc1/C=C/Br [BRIVUDINE] | >100 | 0.008 | 3 | 70 (≈ 210 µM) | 20 (≈ 60 µM) |  | 22
4 | O=c1[nH]c(=O)n([C@H]2C[C@H](O)[C@@H](CO)O2)cc1I [IDOXURIDINE] | >100 | 0.1 | 0.8 | 1 (≈ 2.82 µM) | 0.25 (≈ 0.706 µM) | 0.25 | 
5 | O=c1[nH]c(=O)n([C@H]2C[C@H](O)[C@@H](CO)O2)cc1C(F)(F)F [TRIFLURIDINE] | 0.4 | 0.7 | 1.2 | 20 (≈ 67.5 µM) | 0.01 (≈ 0.0338 µM) | 0.12 | 
